The text below walks through data of BindingDB's records for doi:10.1016/j.bmc.2011.02.028 (Kinki University, 2011).

Where a name gives a salt, the structure may show the parent alone. A value given as a limit tells only on which side of the number the result lay.

The test can be described thus: Inhibition of rat small intestinal maltase after 30 mins. In a few lines: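 Enzyme source was rat small-intestinal brush-border membrane vesicles suspended in 0.1 M maleate buffer, pH 6.0. Substrate solutions were maltose 74 mM (maltase), sucrose 74 mM (sucrase) and isomaltose 7.4 mM (isomaltase). Glucose was measured by glucose oxidase. IC50 was read graphically from % inhibition versus log concentration.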

The molecule `O=S(=O)([O-])O[C@H]([C@@H](O)[C@H](O)[C@H](O)CO)[C@H](O)C[S+]1C[C@@H](O)[C@H](O)[C@H]1CO` (stereo partly drawn) [1,4-dideoxy-1,4-{(S)-[(2S,3R,4S,5R,6R)-2,4,5,6,7-pentahydroxy-3-(sulfooxy)heptyl]episulfoniumylidene}-D-arabinitol inner salt] came in with an IC50 of over 236 µM.
In turn, `O=S(=O)([O-])O[C@H]([C@@H](O)[C@H](O)[C@@H](O)CO)[C@H](O)C[S+]1C[C@@H](O)[C@H](O)[C@H]1CO` (stereo partly drawn) [1,4-dideoxy-1,4-{(S)-[(2S,3R,4S,5R,6S)-2,4,5,6,7-pentahydroxy-3-(sulfooxy)heptyl]episulfoniumylidene}-D-arabinitol inner salt] registered an IC50 of over 236 µM.
In the case of `O=S(=O)([O-])O[C@H]([C@@H](O)[C@@H](O)[C@H](O)CO)[C@H](O)C[S+]1C[C@@H](O)[C@H](O)[C@H]1CO` (stereo partly drawn) [1,4-dideoxy-1,4-{(S)-[(2S,3R,4S,5S,6R)-2,4,5,6,7-pentahydroxy-3-(sulfooxy)heptyl]-episulfoniumylidene}-D-arabinitol inner salt] it was over 236 µM; in that of `O=S(=O)([O-])O[C@H]([C@@H](O)[C@@H](O)[C@@H](O)CO)[C@H](O)C[S+]1C[C@@H](O)[C@H](O)[C@H]1CO` (stereo partly drawn) [1,4-dideoxy-1,4-{(S)-[(2S,3R,4S,5S,6S)-2,4,5,6,7-pentahydroxy-3-(sulfooxy)heptyl]episulfoniumylidene}-D-arabinitol inner salt], 57 µM.
For `O=S(=O)([O-])OC[C@H](O)C[S@@+]1C[C@@H](O)[C@H](O)[C@H]1CO` [Salaprinol] the value was 3.2 µM; for `O=S(=O)([O-])O[C@@H]([C@H](O)[C@@H](O)CO)[C@H](O)C[S@@+]1C[C@@H](O)[C@H](O)[C@H]1CO` [ponkoranol], over 100 µM.

A word on the IC50: it is the concentration that gives 50% inhibition.
